Screening data: PubChem, The Scripps Research Institute Molecular Screening Center
GPR7 antagonist: human neuropeptides B/W receptor 1 antagonism; P48145; GPR7-expressing cells, fluorescence antagonist assay; inhibition, % at 4.4 µM; actives 1.1% (n = 290,000); in the data active means inhibition above about 16%, passing the limit was not always enough;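 further: cells stimulated with the agonist NPW; 0% = agonist with vehicle and 100% = vehicle without agonist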
Target sequence (P48145 whole entry, looked up): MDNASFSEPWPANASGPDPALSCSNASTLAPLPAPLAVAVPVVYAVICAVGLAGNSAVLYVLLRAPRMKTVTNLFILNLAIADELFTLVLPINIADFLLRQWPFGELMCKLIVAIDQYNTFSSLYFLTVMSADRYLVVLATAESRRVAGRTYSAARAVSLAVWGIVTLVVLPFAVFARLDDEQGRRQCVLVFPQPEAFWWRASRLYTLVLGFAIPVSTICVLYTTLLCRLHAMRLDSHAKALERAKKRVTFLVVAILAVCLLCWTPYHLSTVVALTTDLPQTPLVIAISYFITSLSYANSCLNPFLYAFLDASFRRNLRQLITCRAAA
OX1R antag-1: blocks the human orexin 1 receptor; OX1R-expressing cells, FRET antagonist read-out; actives 1.8% (n = 330,000); inhibition, % at 6.6 µM; in the data active means inhibition mostly above about 38%, no sharp cut-off; inactive means mostly below about 40%;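 further: 0% = agonist challenge alone and 100% = reference antagonist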
OX1R antag-2: antagonists of human orexin 1 receptor. CHO/OX1R cells, Fluo-8 calcium fluorescence, orexin A. inhibition, % at 5 µM. actives 0.43% (n = 330,000);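 active means inhibition above its plate's threshold, mean inhibition of all tested compounds on the plate plus 3 SD, cut at about 37% in these data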;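 further: 0% = orexin A challenge wells and 100% = SB-334867-A antagonist wells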
CHO parental Ca: counter-screen for OX1R antagonists: effect in parental CHO cells | parental CHO-K1, ATP-induced calcium, Fluo-8 fluorescence | inhibition, % at 5.6 µM | actives 0.63% (n = 330,000);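 active means inhibition above that plate's mean sample inhibition plus 3 SD, cut at about 26% in these data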;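 further: 0% = ATP-challenged DMSO wells and 100% = DMSO wells without ATP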
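Material – parental CHO cells · Reagent – ATP stimulus · Compound – single nominal dose of 5.6 µM per compound · Detection – Fluo-8 fluorescence · Read-out basis – percent inhibition of calcium signal · Controls – ATP-challenged DMSO wells low, unchallenged DMSO wells high · Repeats – no replicates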
TAAR1 agonist: human TAAR1 agonism; Q96RJ0; CHO RD-HGA16 TAAR1, Fluo-8 calcium fluorescence; vehicle wells 0%, saturating PEA agonist 100%; activation, % at 3 µM; actives 0.99% (n = 360,000); AID 624467;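 active means activation above the mean activation of all test compounds in the run plus 3 SD, cut at about 38% in these data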
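Assay system – CHO-derived RD-HGA16 cells with stable Gα16 and human TAAR1 · Compound dosing – one-point dosing at 3 µM (nominal) · Incubation – 17-24 h seeding, 75 min 37 °C dye, 30 min RT · Measured by – kinetic Fluo-8 calcium fluorescence · Control set – DMSO vehicle as 0%, PEA at EC100 as 100% · Repeats – single well for each compound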
TAAR1 antagonist: human TAAR1 antagonism | Q96RJ0 | CHO RD-HGA16 TAAR1, Fluo-8 calcium fluorescence, antagonist | inhibition, % at 3 µM | actives 1.5% (n = 360,000) | AID 624466;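 active means inhibition above a per-plate cutoff, the mean inhibition of test compounds on that plate plus 3 SD, cut at about 49% in these data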;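 further: 0% = DMSO plus EC80 beta-PEA response and 100% = DMSO alone without agonist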
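Test system: hTAAR1-expressing CHO RD-HGA16 cells, Gα16-coupled; Probe or stimulus: EC80 β-phenethylamine stimulus; Compound dosing: single nominal final test compound concentration of 3 µM; Timing: 140 s kinetic read after compound, 140 s after agonist; Signal: Fluo-8 calcium-sensitive fluorescence; Measure: % inhibition of agonist calcium response; Controls: DMSO and EC80 PEA controls.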
OX1R Ca confirm: confirmation of human orexin 1 receptor antagonists; actives 38% (n = 1,100); AID 492963; shares compounds with OX1R antag-2; CHO/OX1R cells, orexin A calcium Fluo-8 fluorescence; inhibition, % at 5 µM; in the data active means inhibition above about 29%;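 further: 0% = agonist challenge alone and 100% = reference antagonist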
CHO Ca counter: counter-screen: parental CHO calcium response change, triplicate. parental CHO-K1, ATP-induced calcium, Fluo-8 fluorescence. inhibition, % at 5.6 µM. AID 492965. shares compounds with OX1R antag-2. actives 9.3% (n = 1,100);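 active means inhibition above a per-plate limit, the mean inhibition of that plate's test compounds plus 3 SD, cut at about 25% in these data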;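 further: 0% = ATP challenge with DMSO and 100% = DMSO without ATP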
OX1R HTRF conf: confirmation of human orexin 1 receptor antagonists, HTRF format; inhibition, % at 6.6 µM; OX1R-expressing cells, HTRF antagonist assay; actives 49% (n = 1,800); shares compounds with OX1R antag-1; in the data active means inhibition above about 55%;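 further: CHO cells expressing OX1R stimulated with orexin A at about EC80; 0% = agonist challenge alone and 100% = reference antagonist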
CHO-K1 HTRF: counter-screen for OX1R antagonists: effect in parental CHO-K1 cells; shares compounds with OX1R antag-1; HTRF counterscreen; inhibition, % at 6.6 µM; actives 48% (n = 1,800); in the data active means inhibition above about 17%;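 further: 0% = agonist challenge with vehicle and 100% = vehicle alone without agonist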
An asterisk follows results filed as active; . = no result given. Sampled rows, rich in hits. Any-hit rate of the full collection: about 4.5%.

SMILES | GPR7 antagonist | OX1R antag-1 | OX1R antag-2 | CHO parental Ca | TAAR1 agonist | TAAR1 antagonist | OX1R Ca confirm | CHO Ca counter | OX1R HTRF conf | CHO-K1 HTRF
COc1ccc2cc(C(=O)/C=C/c3cc(OC)c(O)c(OC)c3)ccc2c1 | -5.3 | 62.1* | 35.5 | -14.8 | 21.1 | 23.2 | 49.1* | -0.9 | 74.5* | -9.1
CCCCN(C(C)=O)c1c(CC)nc2ccc(C(=O)NCCCN(C)C)cn12 | . | . | . | . | -0.2 | 0.0 | . | . | . | .
COc1ccc(/C=C/c2ccc3ccccc3[n+]2C)cc1OC | -5.2 | 78.3* | -5.3 | 4.5 | . | . | . | . | 70.0* | 85.6*
COc1cccc(/C=C2/Oc3ccccc3N(CC(=O)NCC3CCCO3)C2=O)c1 (stereo unspecified) | -13.6 | 109.4* | 75.2* | -13.3 | . | . | 94.4* | -12.2 | 93.8* | 13.2
CCOc1ccc(/C=N/NC(=O)c2cc3c(OC)cc(OC)cc3[nH]2)cc1OC | -20.4 | 80.8* | 35.2 | -16.6 | 10.0 | 34.0 | 41.8* | -0.4 | 89.2* | 14.9
Cc1c(CNCCCc2ccccc2)c(C(=O)O)c(C)n1Cc1ccccc1 | -1.1 | -1.3 | -12.8 | -33.7 | 11.0 | -4.6 | . | . | . | .
Cc1cccc(Cn2nc(C)c(NC(=O)c3ccc(F)cc3)c2C)c1 | 10.9 | 8.9 | -2.5 | 5.4 | 0.2 | -16.2 | . | . | . | .
O=c1c2ccccc2sn1-c1cc(S(=O)(=O)N2CCOCC2)ccc1N1CCCC1 | -2.2 | 4.7 | -31.4 | -19.3 | 37.3 | -5.9 | . | . | . | .
O=c1c(/C=C(\O)c2ccccc2)nc2ccccc2n1-c1ccccc1 | 11.2 | 26.6 | 60.8* | -8.2 | 30.5 | 1.6 | -6.9 | -5.3 | . | .
COc1ccc(N2CCc3c(C)nc4c(OC)cc(OC)cc4c32)cc1 | 2.4 | 52.9 | -16.7 | -10.0 | 2.4 | -13.9 | . | . | . | .
COC(=O)C[C@@H]1C[C@H]2c3cc(NC(=O)Nc4ccccc4F)ccc3O[C@H]2[C@@H](CO)O1 | . | . | . | . | -0.2 | 8.4 | . | . | . | .
COc1ccc(-c2nc(/C=C3\C(C)=Nc4ccccc43)c(O)o2)cc1 | -3.3 | 48.7 | 30.3 | 23.1 | 4.0 | 33.5 | 23.0 | 5.0 | . | .
CCC(Oc1ccccc1)C(=O)Nc1ncc([N+](=O)[O-])s1 (stereo unspecified) | -12.3 | 78.8* | 3.1 | 8.7 | 14.6 | -19.1 | . | . | 28.9 | 15.4
COc1ccccc1CC(=O)N1CCN(c2ccccc2F)CC1 | 4.0 | -0.6 | -33.2 | -1.3 | 3.4 | 8.5 | . | . | . | .
COc1cc(NC(=O)CSc2ncnc3c2cnn3Cc2ccccc2)cc(OC)c1 | 4.6 | 13.5 | 2.4 | -1.0 | 4.5 | 0.0 | . | . | . | .
OCCC#Cc1ccc(CN2CCN(Cc3ccccc3)C(CCO)C2)cc1 (stereo unspecified) | -1.0 | 14.4 | -15.2 | -19.8 | 0.8 | -14.9 | . | . | . | .
COc1ccc(-c2cc3c(c4c2ccn4C)C2CCC3O2)cn1 (stereo unspecified) | . | . | . | . | 1.5 | -16.3 | . | . | . | .
CCc1noc(C)c1C(=O)Oc1ccc(N(C)S(=O)(=O)c2ccc(C)cc2)cc1 | . | 9.2 | 54.6* | 7.6 | . | . | 5.1 | 5.2 | . | .
NS(=O)(=O)c1ccc(NCCCn2ccnc2)c([N+](=O)[O-])c1 | -12.4 | 80.5* | 7.4 | 7.4 | -0.4 | -3.4 | . | . | 52.0 | 49.8*
Cc1nc2ccc(NC(=O)c3oc4ccc(F)cc4c3C)cc2s1 | . | 100.3* | 72.3* | -9.0 | . | . | 58.8* | -10.7 | 92.6* | 12.7
